{"data": "Published values collected from several papers", "target": "Myosin light chain kinase, smooth muscle (MYLK, Homo sapiens, UniProt Q15746)", "note": "Each line is one published result; the experiments were not run side by side."}
{"SMILES": "C#Cc1n[nH]c2c(-c3cn([C@@H](C)c4ccccc4)c(=O)[nH]c3=O)cc(F)cc12", "assay": "enzyme activity, inhibitor", "conditions": "0.1 µM", "measurement": "inhibition", "result": "-0.2%"}
{"SMILES": "Cc1nn(C)cc1-c1nc2c(N3CCN(Cc4ccc(Cl)cc4)CC3)c(Cl)cnc2[nH]1", "assay": "binding, competition with immobilised ligand", "conditions": "1 µM", "measurement": "remaining binding", "result": "89%"}
{"SMILES": "COc1ncccc1-c1cnn2ccc(N3CCN(C(=O)OC(C)C)CC3)nc12", "assay": "binding, competition with immobilised ligand", "conditions": "1 µM", "measurement": "remaining binding", "result": "85%"}
{"SMILES": "CC(C)(C)c1cc(C=C(C#N)C#N)cc(Br)c1O", "assay": "enzyme activity, inhibitor", "conditions": "0.5 µM", "measurement": "remaining activity", "result": "90.6%"}
{"SMILES": "Cn1cncc1[C@](O)(COc1ccc(C#N)cc1-c1ccc(OC(F)(F)F)cc1)c1ccc(C#N)cc1", "assay": "cell-free assay, competition with immobilised ligand", "conditions": "1 µM", "measurement": "remaining binding", "result": "88%"}
{"SMILES": "Nc1ncc(-c2nc(N3CCOCC3)nc(N3CCOCC3)n2)c(C(F)F)n1", "assay": "binding, competition with immobilised ligand", "conditions": "10 µM", "measurement": "remaining binding", "result": "78%"}
{"SMILES": "Cn1cc(-c2cccc(N3CCc4c(sc5c4CC(C)(C)C5)C3=O)c2CO)cc(Nc2ccncn2)c1=O", "assay": "enzyme activity, inhibitor", "conditions": "1 µM", "measurement": "inhibition", "result": "-4%"}
{"SMILES": "O=c1[nH]c2ccccc2n1C1CCN(Cc2ccc(-c3[nH]c4cc5ncnc5cc4nc3-c3ccccc3)cc2)CC1", "assay": "cell-free assay", "conditions": "0.5 µM", "measurement": "remaining signal", "result": "104%"}
{"SMILES": "C#Cc1n[nH]c2c(-c3cn([C@@H](C)c4ccccn4)c(=O)[nH]c3=O)cc(F)cc12", "assay": "enzyme activity, inhibitor", "conditions": "0.1 µM", "measurement": "inhibition", "result": "1.4%"}
